Measurements published in ChEMBL document CHEMBL4024713, “Novel aryl piperazines for alleviation of 'andropause' associated prostatic disorders and depression” (Eur J Med Chem, 2017).
The source made the active and inactive calls. The calls are words filed in the database; no cut-off is given here.

Columns and labels:
DU-145 = test: Cytotoxicity against human DU145 cells after 24 hrs by MTT assay; type: functional, cell-based; conditions: DU-145, 24 h
Rattus norvegicus [1] = test: Anti-androgenic activity in citral-induced prostatic hyperplasia Sprague-Dawley rat model assessed as prostate weight at 10 mg/kg, po administered once daily coadministered with citral for 21 days measured 24 hrs last post dose (reference value: 100%); type: functional
Method in brief: (§1)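 Adult male Sprague-Dawley rats (250-280 g, n = 5), citral 100 mg/kg orally once daily for 28 days. From day 8, compound or flutamide at 10 mg/kg orally once daily for the remaining 21 days. Prostate weight is expressed relative to the citral group (100%). Prostates fixed in 10% formalin; 5 μ sections stained with H&E, examined by light microscopy.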

Rattus norvegicus [2] = test: Toxicity in citral-induced prostatic hyperplasia Sprague-Dawley rat model assessed as effect on testis weight at 10 mg/kg, po administered once daily coadministered with citral for 21 days measured 24 hrs last post dose; type: organism-based; conditions: in vivo
Rattus norvegicus [3] = test: Toxicity in citral-induced prostatic hyperplasia Sprague-Dawley rat model assessed as effect on epididymis weight at 10 mg/kg, po administered once daily coadministered with citral for 21 days measured 24 hrs last post dose; type: organism-based; conditions: in vivo
Rattus norvegicus [4] = test: Anti-androgenic activity in citral-induced prostatic hyperplasia Sprague-Dawley rat model assessed increase in distinction between stromal and acinar compartments at 10 mg/kg, po administered once daily coadministered with citral for 21 days measured 24 hrs last post dose by hematoxyline and eosin stainig based light microscopic analysis; type: functional, organism-based; method in brief: as §1
Mus musculus [5] = test: Anti-depressant like activity in Swiss albino mouse assessed as reduction in immobility time at 20 mg/kg, po administered 60 mins prior to test measured for 5 mins by forced swim test relative to control; type: functional; parameters: scale not given: the % may be the effect or the level left
Method in brief: (§2)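 Male Swiss albino mice (20-25 g); compound 20 mg/kg, imipramine 60 mg/kg or fluoxetine 20 mg/kg given orally in 1% gum acacia (10 mL/kg). After 60 min: 15 min pre-swim in a water cylinder (10 cm depth, 25 ± 1 °C), then retest at 24 h. Immobility recorded for 5 min after 1 min acclimatization; N = 7-9, mean ± SEM, unpaired t-test.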

PC-3 = test: Cytotoxicity against human PC3 cells after 24 hrs by MTT assay; type: functional, cell-based; conditions: PC-3, 24 h
Rattus norvegicus [6] = test: Toxicity in citral-induced prostatic hyperplasia Sprague-Dawley rat model assessed as effect on seminal vesicle weight at 10 mg/kg, po administered once daily coadministered with citral for 21 days measured 24 hrs last post dose; type: organism-based; conditions: in vivo
LNCaP = test: Cytotoxicity against human LNCAP cells after 24 hrs by MTT assay; type: functional, cell-based
[7] = target: T1, Alpha-1A adrenergic receptor (Homo sapiens) (UniProt P35348); test: Antagonist activity at recombinant human alpha1a adrenergic receptor expressed in human Chem1 cell membrane assessed as reduction in ephinephrine-induced calcium mobilization at 1 uM by fluoforte dye based fluorescence assay relative to ephinephrine; type: functional
T1 sequence (whole entry): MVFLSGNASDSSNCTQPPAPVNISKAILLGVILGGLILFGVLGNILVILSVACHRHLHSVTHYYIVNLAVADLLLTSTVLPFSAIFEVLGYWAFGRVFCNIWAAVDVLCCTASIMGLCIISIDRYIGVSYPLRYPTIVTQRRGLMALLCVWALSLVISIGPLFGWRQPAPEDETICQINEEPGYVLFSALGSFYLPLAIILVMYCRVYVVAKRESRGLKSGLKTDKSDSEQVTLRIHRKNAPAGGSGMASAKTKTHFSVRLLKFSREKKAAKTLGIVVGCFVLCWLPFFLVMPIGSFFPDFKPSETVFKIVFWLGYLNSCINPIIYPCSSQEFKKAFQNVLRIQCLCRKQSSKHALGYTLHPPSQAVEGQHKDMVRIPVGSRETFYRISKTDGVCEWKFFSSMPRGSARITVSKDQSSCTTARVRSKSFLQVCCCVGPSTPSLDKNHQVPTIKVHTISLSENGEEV
Method in brief: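 α1A-adrenergic receptor-expressing Chem-1 cells, 4 x 10^4/well overnight, loaded with FluoForte calcium dye 45 min at 37 °C then 15 min at room temperature. Compounds at 1 μM; epinephrine 20 μM added at 10 s; tamsulosin 100 nM and 1 μM as reference. Fluorescence (ex 490/em 525 nm) read for 180 s as RFU.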

[8] = target: T2, Androgen receptor (Homo sapiens) (UniProt P10275); test: Antagonist activity at AR (unknown origin) expressed in African green monkey COS7 cells at 7.5 uM after 24 hrs by dual luciferase reporter gene assay; type: cell-based
T2 sequence (whole entry): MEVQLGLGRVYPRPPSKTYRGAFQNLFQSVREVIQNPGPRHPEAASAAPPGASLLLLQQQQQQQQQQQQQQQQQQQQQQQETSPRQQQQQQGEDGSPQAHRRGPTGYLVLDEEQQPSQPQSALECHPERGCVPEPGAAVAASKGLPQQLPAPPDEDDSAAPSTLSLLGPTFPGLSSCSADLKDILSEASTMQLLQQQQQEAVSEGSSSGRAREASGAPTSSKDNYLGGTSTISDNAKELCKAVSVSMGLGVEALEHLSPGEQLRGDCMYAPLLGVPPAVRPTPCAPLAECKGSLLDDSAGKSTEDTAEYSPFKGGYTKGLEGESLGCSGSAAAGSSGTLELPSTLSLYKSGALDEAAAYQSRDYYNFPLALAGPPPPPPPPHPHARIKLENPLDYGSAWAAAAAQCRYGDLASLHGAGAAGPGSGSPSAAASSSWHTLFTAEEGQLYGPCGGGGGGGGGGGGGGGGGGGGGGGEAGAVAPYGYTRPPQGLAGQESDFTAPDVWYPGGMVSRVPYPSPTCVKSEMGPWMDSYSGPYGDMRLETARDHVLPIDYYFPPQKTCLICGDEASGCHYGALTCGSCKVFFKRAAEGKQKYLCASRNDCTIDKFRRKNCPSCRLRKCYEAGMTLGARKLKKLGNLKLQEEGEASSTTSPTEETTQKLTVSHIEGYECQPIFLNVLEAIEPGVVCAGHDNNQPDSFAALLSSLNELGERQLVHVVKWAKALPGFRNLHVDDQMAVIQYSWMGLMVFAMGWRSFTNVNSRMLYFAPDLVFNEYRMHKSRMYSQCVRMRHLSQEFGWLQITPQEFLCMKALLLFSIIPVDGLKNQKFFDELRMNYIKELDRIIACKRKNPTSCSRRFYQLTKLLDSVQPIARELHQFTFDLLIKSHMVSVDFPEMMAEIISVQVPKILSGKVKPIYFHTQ
Method in brief: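 Cos7 cells (AR-negative) transiently transfected for 8 h with pARE-E1B-LUC reporter plus pCR3.1.AR expression vector. Then in complete medium, treated with compound at 7.5 μM for 24 h; bicalutamide 3 μM as positive control. Luciferase normalized to pRL-SV40 internal control, expressed as RLU relative to control = 100%.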

Mus musculus [9] = test: Anti-depressant like activity in Swiss albino mouse assessed as reduction in immobility time at 60 mg/kg, po measured for 5 mins by tail suspension test; type: functional, organism-based
Method in brief: (§3)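 Male Swiss albino mice dosed orally in 1% gum acacia; imipramine as standard. Each mouse suspended by the tail with tape to a horizontal bar 60 cm above the table. Immobility (no limb or body movement other than respiration) recorded for 5 min after 1 min acclimatization; N = 5.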

Mus musculus [10] = test: Anti-depressant like activity in Swiss albino mouse assessed as reduction in immobility time at 60 mg/kg, po administered 60 mins prior to test measured for 5 mins by forced swim test relative to control; type: functional; parameters: scale not given: the % may be the effect or the level left; method in brief: as §2
Mus musculus [11] = test: Anti-depressant like activity in Swiss albino mouse assessed as reduction in immobility time at 20 mg/kg, po measured for 5 mins by tail suspension test; type: functional, organism-based; method in brief: as §3
Mus musculus [12] = test: Toxicity in Swiss albino mouse assessed as latency time to fall at 20 mg/kg, po measured at 1 hr interval for 4 hrs by rotarod test; type: organism-based; conditions: in vivo
Method in brief: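 Mice trained on the rotarod (5 to 10 rpm), 2 min trials, 3 per day for two days. On day 3, tested before oral dosing and at 1, 2, 3 and 4 h after, recording latency to fall.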

Mus musculus [13] = test: Toxicity in Swiss albino mouse assessed as effect on locomotor activity at 20 mg/kg, po measured at 5 mins interval for 90 mins by open field test; type: organism-based; conditions: in vivo
Method in brief: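 Male Swiss albino mice in an activity chamber, infrared beam-break counting over 24 intervals of 5 min (120 min). Oral dosing after the 6th interval; six animals per group.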

For `Fc1ccccc1N1CCN(CCCN2CCN(c3ccccc3F)CC2)CC1`, the EC50 (DU-145) was > 80 µM, the Activity (Rattus norvegicus [1]) was 37% and the Activity (Rattus norvegicus [2]) was “Non-Toxic”. The Activity (Rattus norvegicus [3]) was “Non-Toxic”, the Activity (Rattus norvegicus [4]) was “Active” and the Activity (Mus musculus [5]) was 20.86%. For the same compound, the EC50 (PC-3) was > 80 µM, the Activity (Rattus norvegicus [6]) was “Non-Toxic” and the EC50 (LNCaP) was 10.4 µM.
`COc1ccccc1N1CCN(CCN2CCN(c3ccccc3OC)CC2)CC1` was tested, and the EC50 (LNCaP) was 40 µM.
Work on `Fc1ccc(N2CCN(CCN3CCN(c4ccccc4F)CC3)CC2)cc1` yielded an EC50 (LNCaP) of 68 µM.
In the case of `CCOc1ccccc1OCCN[C@H](C)Cc1ccc(OC)c(S(N)(=O)=O)c1`, the fold change (FC) [7] is reported as 1.6.
`Fc1ccc(N2CCN(CCN3CCN(c4ccc(F)cc4)CC3)CC2)cc1` showed an EC50 (LNCaP) of 71.2 µM.
`CNCCC(Oc1ccc(C(F)(F)F)cc1)c1ccccc1` (stereo not drawn) [FLUOXETINE] gave an Activity (Mus musculus [5]) of 75.35%.
Compound `COc1ccccc1N1CCN(CCN2CCN(c3ccc(F)cc3)CC2)CC1` has an EC50 (LNCaP) of 78.7 µM.
With `CC(C)C(=O)Nc1ccc([N+](=O)[O-])c(C(F)(F)F)c1` [FLUTAMIDE] the Activity (Rattus norvegicus [1]) was 58.8% and the EC50 (LNCaP) was 7 µM.
`c1ccc(N2CCN(CCN3CCN(c4ccccn4)CC3)CC2)nc1` was tested, and the EC50 (DU-145) was > 80 µM, the Activity (Rattus norvegicus [1]) was 44% and the Activity (Rattus norvegicus [2]) was “Non-Toxic”. The Activity (Rattus norvegicus [3]) was “Non-Toxic”, the Activity (Rattus norvegicus [4]) was “Active” and the Activity (Mus musculus [5]) was 16.95%. The EC50 (PC-3) was > 80 µM, the Activity (Rattus norvegicus [6]) was “Non-Toxic” and the EC50 (LNCaP) was 12.4 µM.
`O=[N+]([O-])c1ccc(N2CCN(CCN3CCN(c4ccc([N+](=O)[O-])cc4)CC3)CC2)cc1` showed an EC50 (LNCaP) of 25.2 µM.
With `O=[N+]([O-])c1cc(C(F)(F)F)ccc1N1CCN(CCCN2CCN(c3ccc(C(F)(F)F)cc3[N+](=O)[O-])CC2)CC1` the EC50 (DU-145) was 76.5 µM, the Activity (Rattus norvegicus [1]) was 51.7% and the Activity (Rattus norvegicus [2]) was “Non-Toxic”. For the same compound, the Activity [8] was “Active”, the Activity (Rattus norvegicus [3]) was “Non-Toxic” and the Activity (Rattus norvegicus [4]) was “Active”. The Activity (Mus musculus [5]) was 25.71%, the EC50 (PC-3) was > 80 µM and the Activity (Rattus norvegicus [6]) was “Non-Toxic”. The EC50 (LNCaP) was 12.2 µM.
In the case of `CN(C)CCCN1c2ccccc2CCc2ccccc21` [IMIPRAMINE], the Activity (Mus musculus [9]) is reported as “Active” and the Activity (Mus musculus [10]) is reported as 40.39%.
`Fc1ccc(N2CCN(CCCN3CCN(c4ccc(F)cc4)CC3)CC2)cc1` gave an EC50 (LNCaP) of 49.2 µM.
`Fc1ccccc1N1CCN(CCN2CCN(c3ccccc3F)CC2)CC1` gave an EC50 (LNCaP) of 40 µM.
Work on `O=[N+]([O-])c1ccc(N2CCN(CCN3CCN(c4ccc([N+](=O)[O-])cc4C(F)(F)F)CC3)CC2)c(C(F)(F)F)c1` yielded an EC50 (LNCaP) of 72.2 µM.
`O=[N+]([O-])c1ccc(N2CCN(CCN3CCN(c4ccc(F)cc4)CC3)CC2)cc1` gave an EC50 (LNCaP) of 77.9 µM.
`O=[N+]([O-])c1ccc(N2CCN(CCCN3CCN(c4ccc([N+](=O)[O-])cc4)CC3)CC2)cc1` was tested, and the EC50 (DU-145) was > 80 µM, the Activity (Rattus norvegicus [1]) was 29% and the Activity (Rattus norvegicus [2]) was “Non-Toxic”. For the same compound, the Activity (Mus musculus [11]) was “Active”, the Time (Mus musculus [12]) was 120 s and the Activity (Mus musculus [13]) was “Non-Toxic”. For the same compound, the Activity (Rattus norvegicus [3]) was “Non-Toxic”, the Activity (Rattus norvegicus [4]) was “Active” and the Activity (Mus musculus [5]) was 69.74%. For the same compound, the EC50 (PC-3) was > 80 µM, the Activity (Rattus norvegicus [6]) was “Non-Toxic” and the EC50 (LNCaP) was 11.8 µM.
Compound `COc1ccccc1N1CCN(CCN2CCN(c3ccc([N+](=O)[O-])cc3)CC2)CC1` has an EC50 (LNCaP) of 46.5 µM.
Compound `O=[N+]([O-])c1ccc(N2CCN(CCCN3CCN(c4ccc([N+](=O)[O-])cc4C(F)(F)F)CC3)CC2)c(C(F)(F)F)c1` has an EC50 (LNCaP) of 55.5 µM.
For `O=[N+]([O-])c1cc(C(F)(F)F)ccc1N1CCN(CCN2CCN(c3ccc(C(F)(F)F)cc3[N+](=O)[O-])CC2)CC1`, the EC50 (LNCaP) was 63.2 µM.
